Measured values reported in ChEMBL document CHEMBL4808222, “Design and Synthesis of Novel Spiro Derivatives as Potent and Reversible Monoacylglycerol Lipase (MAGL) Inhibitors: Bioisosteric Transformation from 3-Oxo-3,4-dihydro-2H-benzo[b][1,4]oxazin-6-yl Moiety” (J Med Chem, 2021).
Values after ≈ are worked out from the molar mass of the structure shown.

Tests used:
[1] = Lipophilicity, logD of the compound at pH 7.4 by UPHLC analysis; type: physicochemical; conditions: buffer
[2] = Drug uptake in C57BL/6J Jcl mouse assessed as plasma concentration at 0.1 mg/kg, po measured after 60 mins by LC-MS/MS analysis; type: ADME, organism-based; conditions: read-out: Drug uptake
Procedure, shortened: (§1)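 Male C57BL/6J Jcl mice, 8 weeks old, given a single oral dose as a suspension in 0.5% methylcellulose at 10 mL/kg. Plasma and brain hemispheres collected 60 min post-dose (n = 4 per group). Levels measured by LC/MS/MS.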

[3] = Drug uptake in C57BL/6J Jcl mouse assessed as brain concentration at 0.3 mg/kg, po measured after 60 mins by LC-MS/MS analysis; type: ADME, organism-based; conditions: read-out: Drug uptake; procedure, shortened: as §1
[4] = Drug uptake in C57BL/6J Jcl mouse assessed as plasma concentration at 1 mg/kg, po measured after 60 mins by LC-MS/MS analysis; type: ADME, organism-based; conditions: read-out: Drug uptake; procedure, shortened: as §1
[5] = Drug uptake in C57BL/6J Jcl mouse assessed as plasma concentration at 0.3 mg/kg, po measured after 60 mins by LC-MS/MS analysis; type: ADME, organism-based; conditions: read-out: Drug uptake; procedure, shortened: as §1
[6] = Aqueous solubility of the compound in pH 6.8 JP2 fluid measured after 18 hrs by shake flask method based UHPLC analysis; type: physicochemical
[7] = Drug uptake in C57BL/6J Jcl mouse assessed as brain concentration at 1 mg/kg, po measured after 60 mins by LC-MS/MS analysis; type: ADME, organism-based; conditions: read-out: Drug uptake; procedure, shortened: as §1
[8] = Drug uptake in C57BL/6J Jcl mouse assessed as brain concentration at 10 mg/kg, po measured after 60 mins by LC-MS/MS analysis; type: ADME, organism-based; conditions: read-out: Drug uptake; procedure, shortened: as §1
[9] = Drug uptake in C57BL/6J Jcl mouse assessed as brain concentration at 0.1 mg/kg, po measured after 60 mins by LC-MS/MS analysis; type: ADME, organism-based; conditions: read-out: Drug uptake; procedure, shortened: as §1
[10] = Drug uptake in C57BL/6J Jcl mouse assessed as brain concentration at 3 mg/kg, po measured after 60 mins by LC-MS/MS analysis; type: ADME, organism-based; conditions: read-out: Drug uptake; procedure, shortened: as §1
[11] = Drug uptake in C57BL/6J Jcl mouse assessed as plasma concentration at 3 mg/kg, po measured after 60 mins by LC-MS/MS analysis; type: ADME, organism-based; conditions: read-out: Drug uptake; procedure, shortened: as §1
[12] = Drug uptake in C57BL/6J Jcl mouse assessed as plasma concentration at 10 mg/kg, po measured after 60 mins by LC-MS/MS analysis; type: ADME, organism-based; conditions: read-out: Drug uptake; procedure, shortened: as §1

| logD [1] | Structure (SMILES) | also measured |
| --- | --- | --- |
| 3 | O=C1CCC(CCC(=O)N2CCC(COc3ccc(F)cc3Cl)CC2)N1 (stereo unspecified) |  |
| 2.4 | Cc1cc(COC2CN(C(=O)[C@H]3C[C@]4(COC(=O)N4)C3)C2)ccc1Cl |  |
| 2.8 | CC(Oc1ccc(F)cc1Cl)C1CCN(C(=O)[C@H]2C[C@]3(COC(=O)N3)C2)CC1 (stereo partly specified) |  |
| 2.5 | O=C1N[C@]2(CO1)C[C@H](C(=O)N1CC(OCc3ccc(C(F)(F)F)c(C(F)(F)F)c3)C1)C2 |  |
| 2.5 | O=C1N[C@]2(CO1)C[C@H](C(=O)N1CC(OCc3ccc(Cl)cc3Cl)C1)C2 |  |
| 2.7 | O=C1CC[C@@H](CCC(=O)N2CCC(COc3ccc(F)cc3Cl)CC2)N1 |  |
| 2.4 | O=C1N[C@]2(CO1)C[C@H](C(=O)N1CC(OCc3ccc(C(F)(F)F)c(Cl)c3)C1)C2 |  |
| 3.1 | O=C1CCC2(CCCN(C(=O)N3CCC(COc4ccc(F)cc4Cl)CC3)C2)N1 (stereo unspecified) |  |
| 2.7 | O=C1CCC(COC(=O)N2CCC(COc3ccc(F)cc3Cl)CC2)N1 (stereo unspecified) |  |
| 2.6 | O=C1N[C@]2(CO1)C[C@H](C(=O)N1CCC(COc3ccc(F)cc3Cl)CC1)C2 |  |
| 3.1 | CCC(Oc1ccc(F)cc1Cl)C1CCN(C(=O)[C@H]2C[C@]3(COC(=O)N3)C2)CC1 (stereo partly specified) |  |
| 3 | O=C1COc2ncc(C(=O)N3CCC(COc4ccc(F)cc4Cl)CC3)cc2N1 |  |
| 2.7 | O=C1COCC(CCC(=O)N2CCC(COc3ccc(F)cc3Cl)CC2)N1 (stereo unspecified) |  |
| 2.3 | Cc1ccc(COC2CN(C(=O)[C@H]3C[C@]4(COC(=O)N4)C3)C2)cc1Cl | concentration at 1 h [2]: 17 ng/mL; concentration at 1 h [3]: 99 ng/g; concentration at 1 h [4]: 163 ng/mL; concentration at 1 h [5]: 62 ng/mL; solubility thermodynamic at 18 h [6]: 330 µg/mL (≈ 905 µM); concentration at 1 h [7]: 169 ng/g; concentration at 1 h [8]: 711 ng/g; concentration at 1 h [9]: 31 ng/g; concentration at 1 h [10]: 322 ng/g; concentration at 1 h [11]: 457 ng/mL; concentration at 1 h [12]: 1520 ng/mL |
| 2.7 | O=C1CC[C@H](CCC(=O)N2CCC(COc3ccc(F)cc3Cl)CC2)N1 |  |
